The values that follow come from ChEMBL document CHEMBL4229508, “Nitric oxide donor-based FFA1 agonists: Design, synthesis and biological evaluation as potential anti-diabetic and anti-thrombotic agents” (Bioorg Med Chem, 2018).

The subject of one test is Mus musculus. The experiment in a line: Antidiabetic activity in ICR mouse assessed as reduction in plasma glucose AUC (0 to 90 mins) at 20 mg/kg, po dosed 30 mins prior to glucose challenge by OGTT relative to control. The test is classed as functional. Further details: scale not given: the % may be the effect or the level left. The gist of the method:
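Male ICR mice, fasted 12 h, randomized into groups (n = 6). Compound was given orally at 20 mg/kg in 0.5% methylcellulose 30 min before an oral glucose load (3 g/kg). Blood glucose was read by test strips at −30, 0, 15, 30, 60 and 90 min. AUC0–90min was calculated; mean ± SD.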

For test [1], the target named is Free fatty acid receptor 1 (Homo sapiens, UniProt O14842). In words: Agonist activity at human FFA1 receptor expressed in CHO cells assessed as increase in intracellular calcium levels measured for 90 secs by Fluo 4-AM dye based FLIPR assay. The test is classed as functional, cell-based. The gist of the method: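 CHO cells stably expressing human FFA1 were seeded at 15 K cells/well and grown 12 h at 37 °C, 5% CO2, then washed with HBSS. Ca2+ flux after compound addition was read on FLIPR for 90 s. Activity = [(A−B)/(C−B)]×100, with B = vehicle and C = 10 µM γ-linolenic acid.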
Sequence of Free fatty acid receptor 1 (O14842 whole entry): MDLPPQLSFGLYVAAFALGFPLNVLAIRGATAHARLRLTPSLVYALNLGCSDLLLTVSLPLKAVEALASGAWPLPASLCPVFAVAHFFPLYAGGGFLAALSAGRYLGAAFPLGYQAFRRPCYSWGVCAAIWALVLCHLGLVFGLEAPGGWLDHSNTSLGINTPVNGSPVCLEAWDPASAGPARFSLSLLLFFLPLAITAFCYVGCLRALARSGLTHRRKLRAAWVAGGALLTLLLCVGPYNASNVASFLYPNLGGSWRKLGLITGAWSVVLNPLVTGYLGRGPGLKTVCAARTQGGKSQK

Test [2] deals with Platelet. The experiment in a line: Antiplatelet activity in rabbit platelet rich plasma assessed as inhibition of ADP-induced platelet aggregation at 0.1 mM preincubated for 5 mins followed by ADP addition measured up to 5 mins in presence of NO scavenger carboxy-PTIO. The test is classed as functional. The note with it: Oryctolagus cuniculus. The gist of the method:
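Run as the rabbit PRP turbidimetric assay: compound at 0.1 mM, 5 min preincubation at 37 °C, ADP 10 µM, maximal light transmission recorded within 5 min. Carboxy-PTIO (20 µM) was also incubated with the drug-platelet suspension. Inhibition % is relative to vehicle. Mean ± SD of three independent experiments.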

Test [3] concerns Platelet. The experiment in a line: Antiplatelet activity in rabbit platelet rich plasma assessed as inhibition of ADP-induced platelet aggregation at 0.1 mM preincubated for 5 mins followed by ADP addition measured up to 5 mins. Format: functional. To be noted: Oryctolagus cuniculus. The gist of the method:
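Rabbit blood was spun at 500 rpm for 10 min to give PRP, and then at 3000 rpm for 10 min to give PPP. PRP was preincubated in duplicate with compound (0.1 mM), vehicle or ticlopidine for 5 min at 37 °C. Aggregation was induced with ADP (10 µM), and light transmission at maximal aggregation was recorded within 5 min. Inhibition % = (A−B)/A×100 versus vehicle. Three independent experiments, mean ± SD.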

Structures are written as SMILES.

Consider `Cc1cc(OCCCS(C)(=O)=O)cc(C)c1-c1cccc(COc2ccc3c(c2)OC[C@H]3CC(=O)O)c1`, for which the Activity with Mus musculus is 32.3%.
Regarding `COc1cc(C)c(-c2cccc(COc3ccc(OCC(=O)O)c(F)c3)c2)c(C)c1`, the half-maximal effective concentration (EC50) in test [1] amounted to 54.2 nM.
As to `Cc1cc(OCCCO[N+](=O)[O-])cc(C)c1-c1cccc(COc2ccc(OCC(=O)O)c(F)c2)c1`, the Activity in the test with Mus musculus was found to be 41.6%. In addition, the inhibition at 100 µM in the test with Platelet [2] is 1.05%; in the test with Platelet [3], 10.8%. Further, the 50% effective concentration (EC50) in test [1] turned out to be 61.5 nM.
Consider `Cc1cc(OCCO[N+](=O)[O-])cc(C)c1-c1cccc(COc2ccc(OCC(=O)O)c(F)c2)c1`, for which the figures for the inhibition at 100 µM in the test with Platelet [2] and in the test on Platelet [3] were 1.34% and 8.28%, respectively. Besides, the EC50 in test [1] was 76.4 nM.
`Cc1cc(OCCCCO[N+](=O)[O-])cc(C)c1-c1cccc(COc2ccc(OCC(=O)O)c(F)c2)c1`: the figures for the inhibition at 100 µM in the test on Platelet [2] and in the test on Platelet [3] were 1.15% and 11.1%, respectively. For the same compound, in test [1], the concentration for a half-maximal effect (EC50) worked out at 93.7 nM.
